Calls of active or inactive are those of the source.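 The calls were made as follows: active = current rise at least 3 SD above the untreated control mean in each of two repeat wells; inactive = the rest.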
target: Potassium voltage-gated channel subfamily KQT member 1 (Homo sapiens) (UniProt P51787); experiment: KCNQ1 activators by electrophysiology – IonWorks patch clamp, KCNQ1-CHO cells, orthogonal assay for KCNQ1 potentiator project, confirmation (AID 493184); conditions: automated patch clamp current, at 10 µM
Outline: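 Read-out: Percent current increase versus pre-compound level | Assay system: CHO cells carrying KCNQ1 | Measured by: Automated perforated-patch electrophysiology | Medium: External bath solution at pH 7.4 | Dosing: One dose, 10 µM final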

Sequence of Potassium voltage-gated channel subfamily KQT member 1 (Homo sapiens) (P51787 whole entry, looked up): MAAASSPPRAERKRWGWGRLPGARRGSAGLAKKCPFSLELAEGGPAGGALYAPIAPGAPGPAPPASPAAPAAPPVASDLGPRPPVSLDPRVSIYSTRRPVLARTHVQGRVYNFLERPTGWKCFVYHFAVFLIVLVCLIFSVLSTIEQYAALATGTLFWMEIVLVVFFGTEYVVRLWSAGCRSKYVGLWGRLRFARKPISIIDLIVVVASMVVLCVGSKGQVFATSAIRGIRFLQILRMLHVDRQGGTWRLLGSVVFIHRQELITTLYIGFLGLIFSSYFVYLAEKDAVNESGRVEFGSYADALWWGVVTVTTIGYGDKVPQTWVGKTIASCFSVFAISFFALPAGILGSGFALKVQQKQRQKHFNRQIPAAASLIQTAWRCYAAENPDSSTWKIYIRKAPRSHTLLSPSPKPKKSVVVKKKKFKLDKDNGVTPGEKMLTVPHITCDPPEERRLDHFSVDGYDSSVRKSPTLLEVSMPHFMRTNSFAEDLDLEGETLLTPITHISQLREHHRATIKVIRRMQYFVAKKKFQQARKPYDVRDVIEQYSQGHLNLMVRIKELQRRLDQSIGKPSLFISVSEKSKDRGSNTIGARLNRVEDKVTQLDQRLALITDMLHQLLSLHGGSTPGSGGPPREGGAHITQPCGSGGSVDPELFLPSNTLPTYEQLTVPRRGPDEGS

outcome, inactive:
COC(=O)c1ccc(CNC(=O)c2ccc(COc3ccccc3)cc2)cc1
CCN(CC)c1ccc(Nc2cc3n(c(=O)n2)CCc2cc(OC)c(OC)cc2-3)cc1
O=C1N(Cc2ccc(F)cc2)CCN1c1ccc(F)cc1
CO/N=C/CC(=O)Nc1ccc(F)cc1F
CC1Cc2ccccc2N1C(=S)NC(=O)c1cccc(Br)c1 (stereo not given)
COc1ccc(OCC(=O)NC(=S)Nc2ccc(N3CCOCC3)c(Cl)c2)cc1
CC(C(=O)O)n1c2ccccc2c2cn[nH]c(=O)c21 (stereo not given)
CCCN1C(=O)/C(=C/c2ccc(C)s2)NC1=S
Cc1onc(-c2ccccc2Cl)c1C(=O)Nc1ccccc1O
Cc1sc2ncnc(SCC(=O)NC(=O)c3cccn3C)c2c1C
COc1ccc(C(=O)NC(=S)N(Cc2ccccc2)Cc2ccccc2)cc1
FC(F)(F)c1cc(N2CCNCC2)c2ccccc2n1
CNc1ccccc1C(=O)OC(C)C(=O)Nc1ccc(Cl)cn1 (stereo not given)
COC(=O)c1cccc(NC(=O)CSc2nncn2-c2ccccn2)c1
Cc1cc(C(=O)N/N=C/c2cccs2)no1
COc1cc(/C=N/Nc2snc(SC)c2C#N)ccc1O
CCOC(=O)C(=Cc1cc(=O)c(OC)co1)C(=O)OCC
O=C(NC(=S)Nc1ccc(C(F)(F)F)cc1)c1csnn1
N#CC(c1ccc(Cl)cc1)c1ccc2c(C(F)(F)F)cc(C(F)(F)F)nc2n1 (stereo not given)
CNC(=S)Nc1sc2c(c1C(=O)OC)CCC2
CC(NC(=S)NC(=O)c1ccccc1Br)c1ccccc1 (stereo not given)
Cc1cccc(-c2n[nH]c(=S)n2/N=C/c2cccs2)c1
COC(=O)C1C(c2ccc(OC)c(OC)c2)NC(c2ccc(OC)c(OC)c2)C(C(=O)OC)S1(=O)=O (stereo not given)
CCCSC(=S)c1c(C)[nH]n(-c2ccccc2)c1=O
O=C(Cn1c(C(F)(F)F)nc2ccccc21)N=Nc1c(O)[nH]c2ccc(Br)cc12
CCCn1c(=S)[nH]c2ccc(C(F)(F)F)cc21
COc1ccc(CCN(C)C(=O)CSc2nnc(-c3ccco3)o2)cc1OC
C=CCN(c1ccccc1)S(=O)(=O)c1cccc(C(=O)Nc2cccc(C)n2)c1
Cc1ccc(C)c(S(=O)(=O)NCC(=O)N2CCCC2)c1
COc1ccccc1C(=O)NNC(=O)C(=O)NC(C)(C)C
S=c1nc(C2CCCCC2)[nH]c2ccccc12
NC(=O)COC(=O)c1ccccc1Nc1ccc(SC(F)F)cc1
CC1(c2ccccc2)CC(C)(C)N2C(=O)/C(=C3\SC(=S)NC3=O)c3cccc1c32 (stereo not given)
N#C/C(=C\c1ccc(-c2ccccc2Cl)o1)C(=O)Nc1nc2ccccc2s1
CC(C)CC(=O)NC(=S)Nc1nc(-c2ccccc2)cs1
O=C(COC(=O)C12CC3CC(CC(C3)C1)C2)NCCCc1ccccc1
C=CCN(CC=C)C(=S)NC(=O)c1ccc(OC)cc1
O=C(COc1ncnc2ccc(Br)cc12)Nc1ccc(N2CCOCC2)cc1
CCc1ccc(CNC(=O)CCn2nc(C)c3c(C)n(-c4ccccc4)nc3c2=O)cc1
CCCCn1c(N)c(C(=S)NC(=O)CC(C)(C)C)c(=O)n(C)c1=O

From PubChem BioAssay
